Measurements from ChEMBL document CHEMBL4330158, “Prenylated Flavonoids from the Roots and Rhizomes of Sophora tonkinensis and Their Effects on the Expression of Inflammatory Mediators and Proprotein Convertase Subtilisin/Kexin Type 9” (J Nat Prod, 2019).
pIC50: −log10 of the molar value. Calls of active or inactive are those of the source. The calls are words filed in the database; no cut-off is given here.

How the values were obtained:
RAW264.7 [1] = test: Anti-inflammatory activity in mouse RAW264.7 cells assessed as inhibition of LPS-induced NO production by Griess assay; assay type: functional, cell-based
Summary of the method: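 Murine RAW264.7 macrophages were kept in RPMI 1640 with 10% FBS and penicillin/streptomycin at 37 °C and 5% CO2. NO production was taken as the nitrite concentration in the culture medium, measured by the Griess reaction.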

RAW264.7 [2] = test: Anti-inflammatory activity in mouse RAW264.7 cells assessed as inhibition of LPS-induced TNF mRNA level at 2 to 50 uM after 6 hrs by qRT-PCR assay; assay type: functional, cell-based
Summary of the method: (§1)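 RAW264.7 macrophages were grown in RPMI 1640 with 10% FBS at 37 °C and 5% CO2, then stimulated with LPS for 6 h. Total RNA was extracted with Trizol, and 1 μg was reverse-transcribed with oligo-dT at 42 °C for 1 h. SYBR Green qPCR ran 40 cycles of 95 °C 10 s and 55 °C 30 s. Levels were normalized to GAPDH by 2−ΔΔCT and given as mean ± SEM.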

RAW264.7 [3] = test: Anti-inflammatory activity in mouse RAW264.7 cells assessed as inhibition of LPS-induced CSF2 mRNA level at 2 to 50 uM after 6 hrs by qRT-PCR assay; assay type: functional, cell-based; summary of the method: as §1
RAW264.7 [4] = test: Cytotoxicity against mouse RAW264.7 cells assessed as reduction in cell viability at 20 uM by MTT assay; assay type: cell-based; details: raw264.7, 20 µM
Summary of the method: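 Viability was read by MTT assay in triplicate, with cells cultured at 37 °C in humidified 5% CO2.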

RAW264.7 [5] = test: Anti-inflammatory activity in mouse RAW264.7 cells assessed as inhibition of LPS-induced IL-1beta mRNA level at 2 to 50 uM after 6 hrs by qRT-PCR assay; assay type: functional, cell-based; summary of the method: as §1
HepG2 (Homo sapiens) [6] = test: Inhibition of PCSK9 mRNA level in human HepG2 cells at 20 uM by qRT-PCR assay relative to control
RAW264.7 [7] = test: Anti-inflammatory activity in mouse RAW264.7 cells assessed as inhibition of LPS-induced TNF mRNA level at 2 to 10 uM after 6 hrs by qRT-PCR assay; assay type: functional, cell-based; summary of the method: as §1
RAW264.7 [8] = test: Anti-inflammatory activity in mouse RAW264.7 cells assessed as inhibition of LPS-induced CSF2 mRNA level at 2 to 10 uM after 6 hrs by qRT-PCR assay; assay type: functional, cell-based; summary of the method: as §1
RAW264.7 [9] = test: Anti-inflammatory activity in mouse RAW264.7 cells assessed as inhibition of LPS-induced IL-1beta mRNA level at 2 to 10 uM after 6 hrs by qRT-PCR assay; assay type: functional, cell-based; summary of the method: as §1
HepG2 (Homo sapiens) [10] = test: Inhibition of PCSK9 protein synthesis in human HepG2 cells by immunoblot analysis
HepG2 (Homo sapiens) [11] = test: Induction of ACC phosphorylation in human HepG2 cells at 4 to 20 uM by Western blot analysis

Row | SMILES | pIC50 (RAW264.7 [1]) | pIC50 (HepG2 (Homo sapiens) [10]) | Activity (RAW264.7 [4]) | inhibition at 20 µM (HepG2 (Homo sapiens) [6]) | also measured
1 | CC(C)=CCc1c(O)c(CC=C(C)C)c2c(c1O)C(=O)C[C@@H](c1ccc(O)cc1)O2 [LONCHOCARPOL A] |  |  | Toxic | 67.2% | 
2 | COc1ccc2cc3[n+](cc2c1OC)CCc1cc2c(cc1-3)OCO2 [BERBERINE] |  | 5.16 |  | 67% | 

The next lines start with results.

Row | pIC50 (RAW264.7 [1]) | pIC50 (HepG2 (Homo sapiens) [10]) | SMILES | Activity (RAW264.7 [4]) | inhibition at 20 µM (HepG2 (Homo sapiens) [6]) | also measured
3 | 5.21 |  | COc1ccc(-c2coc3c(CC=C(C)C)c(OC)ccc3c2=O)cc1 | Non-Toxic |  | inhibition (RAW264.7 [2]): Active; inhibition (RAW264.7 [3]): Active; inhibition (RAW264.7 [5]): inactive
4 | 5.09 |  | COc1ccc([C@@H](CO)C(=O)c2cc(CC=C(C)C)c(OC)cc2O)cc1 | Non-Toxic |  | inhibition (RAW264.7 [7]): inactive; inhibition (RAW264.7 [8]): Active; inhibition (RAW264.7 [9]): Active
5 |  | 5.11 | CC(C)=CCc1c(O)ccc2c1OC[C@H]1c3ccc4c(c3O[C@@H]21)OC(C)(C)C=C4 [ERYBREADIN D] |  | 44% | Activity (HepG2 (Homo sapiens) [11]): Active
